GSIS activator – GLuc luminescence reporter in INS-1E cells, primary screen for activators of glucose-dependent secretion of insulin | activation, % at 16.6 µM | INS-1E GLuc reporter insulin secretion, 2-3 h | 370,000 compounds, 0.61% hits | AID 743287;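 active means lowest replicate activation of at least 40%, so every replicate reaches that level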;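 further: 0% = median of neutral control wells and 100% = median of IBMX positive control wells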
PGC1a acetyl inh – lowers PGC1a acetylation signal in U2OS cells. AlphaScreen anti-acetyl-lysine; with virally co-expressed GCN5 acetyltransferase. inhibition, % at 15.6 µM. 350,000 compounds, 0.17% hits. AID 651687;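 active means every replicate shows inhibition of at least 40%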;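 further: 0% = neutral control wells and 100% = positive control wells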
PAX8 inh HTS – lowers PAX8-driven luciferase in RMG-I cells; RMG-I TPO-luciferase reporter, SteadyGlo, 24 h; inhibition, % at 12.6 µM; 360,000 compounds, 1.2% hits; AID 652154;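 active means mean replicate inhibition at least 60% with every replicate also reaching 60%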;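 further: luciferase light reporting Pax8 driven TPO promoter activity; plate controls were median of neutral control wells for no effect and mitoxantrone controls for full effect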
EWS-Fli inh – inhibitors of EWS/Fli oncoprotein transcriptional activity; 350,000 compounds, 0.67% hits; A673 NR0B1-luciferase reporter, viability-normalised; inhibition, % at 12.6 µM;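 active means mean inhibition of at least 50% after viability correction, with every replicate also passing that limit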;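 further: firefly luciferase signal divided by Alamar Blue viability fluorescence both relative to DMSO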
MLL AF4-AF9 inh – MLL-AF4/AF9 protein interaction inhibition; P42568; AlphaScreen, biotin-AF4 peptide binding to FLAG-AF9; inhibition, % at 10 µM; 350,000 compounds, 0.47% hits;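 active means every replicate reaching a set inhibition limit, whatever the replicate mean, cut at about 25% in these data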;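 further: 0% = plate neutral control median and 100% = total signal loss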
Target sequence (P42568 whole entry, looked up): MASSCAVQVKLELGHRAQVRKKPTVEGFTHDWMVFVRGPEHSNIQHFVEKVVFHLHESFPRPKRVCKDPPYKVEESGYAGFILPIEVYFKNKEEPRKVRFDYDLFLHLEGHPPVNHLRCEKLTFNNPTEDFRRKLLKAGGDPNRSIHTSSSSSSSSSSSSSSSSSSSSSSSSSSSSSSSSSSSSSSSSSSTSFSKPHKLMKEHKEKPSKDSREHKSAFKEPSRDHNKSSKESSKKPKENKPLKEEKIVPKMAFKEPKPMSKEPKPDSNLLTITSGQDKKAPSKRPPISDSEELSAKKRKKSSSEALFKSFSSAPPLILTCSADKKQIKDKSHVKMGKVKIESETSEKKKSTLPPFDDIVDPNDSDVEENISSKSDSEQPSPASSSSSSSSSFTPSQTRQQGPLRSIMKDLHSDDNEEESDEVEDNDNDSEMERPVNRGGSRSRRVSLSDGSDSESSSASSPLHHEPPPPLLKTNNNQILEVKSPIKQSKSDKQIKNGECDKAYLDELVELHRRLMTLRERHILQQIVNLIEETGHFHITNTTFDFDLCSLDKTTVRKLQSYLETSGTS
Xi reactivation – activators of X-chromosome reactivation in mouse fibroblasts. XiGFP mouse fibroblasts, % GFP-positive cells imaging, 3 d; cells co-treated with 5-aza-dC sensitizer; scaled so ellipticine positive control = 100%. activation, % at 7.58 µM. 360,000 compounds, 0.055% hits;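 active means mean normalized replicate activation at least 10% and every replicate at or above 10%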;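 further: 0% = median of on-plate neutral control wells and 100% = ellipticine 6 µM median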
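Material: SV40-immortalized XiGFP fibroblast cells, line 68-5-11 | Buffer or medium: DMEM containing 5-aza-dC | Dosing: One concentration, pinned | Times: 3 d treatment, 15 min room-temperature fixation | Controls: Ellipticine 6 µM positive control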
An asterisk follows results filed as active; · = no result shown; ! = not active in a repeat. Only some compounds are listed: those with a hit (about 2.1% of all), similar ones and a draw of the others.

SMILES	GSIS activator	PGC1a acetyl inh	PAX8 inh HTS	EWS-Fli inh	MLL AF4-AF9 inh	Xi reactivation
O=C(C[C@@H]1C[C@@H]2c3cc(NC(=O)NC4CCCC4)ccc3O[C@@H]2[C@@H](CO)O1)NCc1ccc(Oc2ccccc2)cc1	2	-2	8	8	1	0
COC(=O)C1=C(C)N(Cc2cccc(C(F)(F)F)c2)C(=NCc2ccc3c(c2)OCO3)NC1c1cccc(F)c1 (centres undefined)	40*	·	65*	45	·	0
COc1ccccc1C(=O)NCCC(=O)Nc1nc2ccccc2[nH]1	5	2	13	-5	2	-1
Cc1cc(C)n(C(=O)c2c([N+](=O)[O-])c(C)nn2C)n1	·	5	·	·	·	·
CC(=O)N[C@H]1C=C[C@@H](CC(=O)NCc2ccc(Cl)cc2)O[C@H]1CO	-11	0	9	5	0	0
C[C@@H]1CN([C@@H](C)CO)C(=O)CCCn2cc(nn2)CO[C@H]1CN(C)CC1CCCCC1	-3	0	·	0	-1	0
Cn1cc(C(=O)NCC(=O)Nc2ccccc2Br)cn1	41*	1	-2	-1	1	0
CCOc1ccc(C(C#N)N2CCOCC2)cc1OC (centres undefined)	·	-3	3	·	·	·
CC(C)n1cc(/C=C/c2cc[n+](C)cc2)c2ccccc21	-32	8	83*	9	-8	1
C/C=C/c1ccc([C@H]2[C@H](CO)N(C(=O)COC)[C@H]2CNC(=O)CC)cc1	7	4	-6	-6	-3	0
C[C@H](CO)N1C[C@H](C)[C@@H](CN(C)Cc2ccc3c(c2)OCO3)Oc2c(NC(=O)CCC(F)(F)F)cccc2C1=O	-11	·	·	·	·	0
COc1ccc(-c2ccc3c(c2)[C@H]2[C@H](CCN2C(=O)C2CCCC2)[C@H](CO)N3C)cc1	-47	·	·	2	26*	0
COc1ccc(C(=S)N2CCN(c3cccc(Cl)c3)CC2)c(OC)c1	-6	-30	35	56*	7	0
CC(=O)Nc1ccc(NC(=O)c2c([N+](=O)[O-])c(C(C)(C)C)nn2C)cc1	·	·	4	7	2	0
C[C@H](CO)N1C[C@H](C)[C@H](CN(C)S(=O)(=O)c2ccc(Cl)cc2)OCCCC[C@H](C)Oc2ccc(NC(=O)Nc3ccccc3)cc2C1=O	-9	2	65*	-2	-4	0
COc1cccc(S(=O)(=O)Nc2ccc3c(c2)[C@H]2C[C@H](CC(=O)NCc4ccccc4F)O[C@@H](CO)[C@H]2O3)c1	3	-8	-34	2	3	0
Cc1ccc2c(c1)C(c1ccncc1)=NNC(c1ccccc1)=N2	-1	-2	-44	-32	0	2
Cc1noc(C)c1COc1cccc(C(=O)Nc2ccccc2)c1	·	-15	-11	-17	-1	0
CC(C)NC(=O)N(C)C[C@@H]1Oc2ccc(NS(=O)(=O)c3ccc(Cl)cc3)cc2CC(=O)N([C@@H](C)CO)C[C@@H]1C	6	2	-8	-4	36*	0
N#Cc1cccc(-c2ccc(C3[C@@H]4CN(Cc5ccccc5F)C[C@H]3N4)cc2)c1 (some centres undefined)	2	48*!	-14	-1	10	0
NC(=O)C1CCN(c2nc(-c3ccccc3)nc3ccccc23)CC1	58*	·	·	·	·	·
CC(Sc1ccc2ccccc2c1)C(=O)NC(N)=O (centres undefined)	28	-2	3	-6	0	0
N=c1n(CCN2CCCCC2)c2ccccc2n1CC(O)COc1ccccc1 (centres undefined)	42*	-19	·	·	·	·
CC(=O)N(C)C[C@@H]1Oc2ncc(C3=CCCC3)cc2C(=O)N([C@@H](C)CO)C[C@H]1C	10	3	·	-10	-4	0
N#C/C(=C/c1ccc(N2CCCCC2)o1)C(=O)Nc1ccc(Cl)cc1	-11	-7	·	·	·	·
SMILES	GSIS activator	PGC1a acetyl inh	PAX8 inh HTS	EWS-Fli inh	MLL AF4-AF9 inh	Xi reactivation
C[C@H](CO)N1C[C@H](C)[C@@H](CN(C)C(=O)CCN(C)C)OCc2ccccc2-c2c(n(C)c3ccccc23)C1=O	-2	10	65*	-4	-8	1
COc1cc(OC)c(C(=O)C=Cc2ccc(OC)c(OC)c2)c(OC)c1	6	19	41	-7	8	0
COc1ccc(N2CCN(c3ccc(NC(=O)C4CCCCC4)cc3C#N)CC2)cc1	51*	-4	·	·	·	·
COc1ccccc1Nc1c2c(nc3ccccc13)CCC2	11	0	42	62*	1	0
CN(C)c1cccc2c(S(=O)(=O)NCC3CCN(C(=O)C(=O)c4cc5ccccc5o4)CC3)cccc12	·	·	62*	10	2	0
COc1ccc(CNC(=O)c2cc(-c3ccc(OC)c(OC)c3)on2)cc1	78*	-34	·	·	·	·
COc1cc(/C=C2\CC/C(=C\c3cc(OC)c(O)c(OC)c3)C2=O)cc(OC)c1O	·	·	88*	28	14	4
CC(=O)OC1CCC2(C)C(CCC3C4CC=C(C(C)=O)C4(C)OC(=O)CC32)C1 (centres undefined)	·	-4	100*	15	1	1
Nn1c(C2CCCCC2)nc2ccccc2c1=O	50*	0	7	7	3	0
CCOc1cc(C2C3=C(CC(C)(C)CC3=O)N(CCCOC)C3=C2C(=O)CC(C)(C)C3)ccc1OC	8	·	4	2	29*	0
NC(=S)NN=C1c2cc(OCCN3CCOCC3)ccc2-c2ccc(OCCN3CCOCC3)cc21	6	·	59	64*	12	0
O=C(c1ccccn1)N1CC(=O)N2[C@@H](CO)[C@H](c3ccc(C#Cc4ccccc4)cc3)[C@@H]2C1	1	-3	·	6	-4	0
CSc1ccc(/C=N/Nc2cccc(C(=O)O)c2)cc1	·	2	·	·	·	·
COc1ccc(NC(=O)Nc2ccc3c(c2)C(=O)N([C@H](C)CO)C[C@@H](C)[C@@H](CN(C)S(=O)(=O)c2ccc(F)cc2)O3)cc1	-26	-1	24	17	·	0
CC(=O)Nc1ccc(NC(=O)C(C)OC(=O)/C=C/c2cn(-c3ccccc3)nc2-c2cccnc2)cc1 (centres undefined)	392*	·	-1	·	·	0
O=C(c1cccs1)N(Cc1ccccn1)Cc1ccco1	73*	-45	·	·	·	·

Assay outcomes from PubChem.
